Each structure is given as a SMILES string. Values after ≈ are worked out from the molar mass of the structure shown. Active and inactive are the calls of the source. The rule behind the calls is not given here.

Consider one compound from ChEMBL document CHEMBL1138269, “Antimicrobial lexitropsins containing amide, amidine, and alkene linking groups” (J Med Chem, 2007).

Data set [1] deals with Mycolicibacterium fortuitum. Put plainly: Antibacterial activity against Mycobacterium fortuitum NCTC 10394. Format: functional. A digest of the protocol: (§1)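 Broth microdilution in Mueller-Hinton broth. Samples were dissolved in sterile water to 200 µg mL-1 as the working solution and doubling dilutions were made across rows. Plates were incubated at 37 °C and inspected visually, with resazurin added as growth indicator. MIC reported in µg mL-1.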

The subject of the next data set is Candida albicans. Put plainly: Antifungal activity against Candida albicans NCPF 3179. In kind it is functional. Particulars: Candida albicans; read-out: MIC. In short, it runs like this:
(§2)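 Antifungal microdilution in Sabouraud broth. Test sample at 200 µg mL-1 working solution in sterile water was serially doubled down successive rows. Incubation was at 25 °C, followed by visual growth check and addition of resazurin indicator. Read-out is MIC in µg mL-1.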

A further data set deals with Aspergillus niger. Put plainly: Antifungal activity against Aspergillus niger IMI 149007. Format: functional. A digest of the protocol:
as §2

The test system of data set [2] is Staphylococcus aureus. Put plainly: Antibacterial activity against methicillin-resistant Staphylococcus aureus clinical isolate 1. In kind it is functional. In short, it runs like this:
(§3)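 Broth microdilution MIC against clinical S. aureus isolates (incl. MRSA), run per NCCLS guidelines in 96-well plates. Test sample dissolved in sterile water to a 200 µg mL-1 working concentration, then doubling dilutions in Mueller-Hinton broth. Incubated at 37 °C, growth read visually plus resazurin indicator. MIC reported in µg/mL.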

For data set [3], the system named is Staphylococcus aureus. Put plainly: Antibacterial activity against methicillin-resistant Staphylococcus aureus clinical isolate 2. Format: functional. In short, it runs like this:
as §3

The next data set deals with Enterococcus faecalis. Nature of the data set: Antibacterial activity against Streptococcus faecalis NCTC 775. In kind it is functional. The conditions noted are these: Enterococcus faecalis, NCTC 775; read-out: MIC. In short, it runs like this:
as §1

The subject of another data set is A-375. Nature of the data set: Cytotoxicity against human A375 cells. In kind it is cell-based.
Another data set relates to Jurkat. Put plainly: Cytotoxicity against human Jurkat cells. In kind it is cell-based.
The test system of data set [4] is Staphylococcus aureus. Put plainly: Antibacterial activity against methicillin-resistant Staphylococcus aureus clinical isolate 4. Format: functional. A digest of the protocol:
as §3

Data set [5] deals with Staphylococcus aureus. Nature of the data set: Antibacterial activity against methicillin-resistant Staphylococcus aureus clinical isolate 5. Format: functional. In short, it runs like this:
as §3

For the next data set, the system named is L929. Nature of the data set: Cytotoxicity against mouse L929 cells. In kind it is cell-based.
In data set [6] the test system is Staphylococcus aureus. Put plainly: Antibacterial activity against methicillin-resistant Staphylococcus aureus clinical isolate 3. In kind it is functional. In short, it runs like this: as §3
For data set [7], the system named is Staphylococcus aureus. Nature of the data set: Antibacterial activity against Staphylococcus aureus LS1 in mouse at 40 mg/kg, ip. In kind it is functional, organism-based. Further details: dose 40 mg/kg. In short, it runs like this:
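Mice of 18-22 g, five per group, were inoculated intravenously with 50 million cfu of S. aureus LS-1, which causes bacteraemia and then joint localization within 3-4 days. A single dose (groups at 60, 40, 20 or 10 mg/kg) was given iv or ip. Joint inflammation was scored, with caliper measurement of affected joint diameter.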

The nature of data set [8]: Cytotoxicity against human TE671 cells. In kind it is cell-based. The conditions noted are these: te-671.
Another data set has as its system H9c2. Put plainly: Cytotoxicity against rat H9C2 cells. In kind it is cell-based.
Data set [9] relates to Staphylococcus aureus. Nature of the data set: Antibacterial activity against methicillin-sensitive Staphylococcus aureus NCTC 6571. Format: functional. Particulars: Staphylococcus aureus, NCTC 6571; read-out: MIC. In short, it runs like this: as §1

With `COc1ccc(/C=C/c2ccc(C(=O)Nc3cc(C(=O)Nc4cc(C(=O)NCCN5CCOCC5)n(C)c4)n(C)c3)cn2)cc1`, the MIC in data set [1] stood at 50 µg/mL (≈ 81.7 µM); in the data set with Candida albicans it was 25 µg/mL (≈ 40.9 µM); against Aspergillus niger, 50 µg/mL (≈ 81.7 µM); against Staphylococcus aureus [2], 0.5 µg/mL (≈ 0.817 µM); in the data set with Staphylococcus aureus [3] it was 4 µg/mL (≈ 6.54 µM); in the data set with Enterococcus faecalis, 6 µg/mL (≈ 9.81 µM). Moreover, the minimum inhibitory concentration (MIC) against Staphylococcus aureus [4] amounted to 2 µg/mL (≈ 3.27 µM); against Staphylococcus aureus [5] it was 0.5 µg/mL (≈ 0.817 µM); with Staphylococcus aureus [6], 2 µg/mL (≈ 3.27 µM); with Staphylococcus aureus [9], 6 µg/mL (≈ 9.81 µM). The Activity entry (with A-375; in the data set on Jurkat; with L929; in [8]; in the data set on H9c2) was “Non-toxic” throughout. Besides, the result with Staphylococcus aureus [7] was Active.

The term MIC denotes the lowest concentration that inhibits growth of the organism.
